Assay results from PMC6805150 (Bioorganic & medicinal chemistry, 2014).
Blank lines part the entries; values can stand above or below the molecule they belong to. No end group written: not given here.

Legend:
Jurkat T cells = assay: CellTiter-GLO cell viability/proliferation assay; conditions: 4 μM, 24 h (Table 1)
[1] = biological target: T1, GST-RXRα LBD with D22 coactivator peptide (Homo sapiens, UniProt P19793); assay: TR-FRET RXR LBD-coactivator peptide recruitment assay, D22 peptide; type: biochemical; conditions: in combination with a low concentration of CD3254 agonist (Figure S2)
T1 sequence (P19793 227-458 limits assumed): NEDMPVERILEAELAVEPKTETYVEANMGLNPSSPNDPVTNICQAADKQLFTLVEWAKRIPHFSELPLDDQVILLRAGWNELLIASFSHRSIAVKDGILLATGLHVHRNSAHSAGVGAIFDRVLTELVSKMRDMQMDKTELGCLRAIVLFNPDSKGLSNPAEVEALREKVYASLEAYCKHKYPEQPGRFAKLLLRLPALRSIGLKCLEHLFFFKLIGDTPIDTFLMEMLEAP
In short: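 5 nM GST-RXRα LBD incubated at room temperature with 150 nM fluorescein-D22 peptide in 25 mM Hepes pH 7.4, 100 mM NaCl, 0.025% BSA, 5% glycerol, 0.005% Tween-20, 2.5 mM DTT. Ligand or DMSO (≤1%) added; 2 nM Tb-anti-GST antibody for detection. After 4 h, TR-FRET read at 495 and 520 nm. The 520/495 ratio was expressed as Delta F% against controls lacking GST-RXRα.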

recombinant IKKβ = biological target: T2, recombinant IKKβ (Homo sapiens, UniProt O14920); assay: LANCE Ultra TR-FRET kinase assay, recombinant IKKβ; type: biochemical
T2 sequence (O14920 1-756): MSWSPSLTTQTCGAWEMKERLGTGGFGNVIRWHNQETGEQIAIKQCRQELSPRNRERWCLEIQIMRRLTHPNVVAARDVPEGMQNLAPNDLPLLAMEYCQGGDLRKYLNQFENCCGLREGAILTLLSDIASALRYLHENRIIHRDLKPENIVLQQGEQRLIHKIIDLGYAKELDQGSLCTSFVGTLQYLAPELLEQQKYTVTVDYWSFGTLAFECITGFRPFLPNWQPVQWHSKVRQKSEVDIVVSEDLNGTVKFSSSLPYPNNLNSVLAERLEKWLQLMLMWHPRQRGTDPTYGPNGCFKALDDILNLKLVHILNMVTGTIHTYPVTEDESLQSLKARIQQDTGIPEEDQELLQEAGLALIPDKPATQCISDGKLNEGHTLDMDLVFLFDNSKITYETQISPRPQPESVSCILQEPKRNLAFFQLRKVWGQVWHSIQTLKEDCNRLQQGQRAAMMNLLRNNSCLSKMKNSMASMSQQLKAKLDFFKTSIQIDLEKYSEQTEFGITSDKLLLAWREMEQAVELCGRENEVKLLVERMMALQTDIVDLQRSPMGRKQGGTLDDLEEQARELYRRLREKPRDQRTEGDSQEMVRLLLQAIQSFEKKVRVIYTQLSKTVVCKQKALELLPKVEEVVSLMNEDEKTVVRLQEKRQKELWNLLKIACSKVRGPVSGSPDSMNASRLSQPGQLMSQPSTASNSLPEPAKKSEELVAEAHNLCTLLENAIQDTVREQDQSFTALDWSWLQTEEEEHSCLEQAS
In short: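 Purified recombinant IKKβ (1 nM) in Hepes pH 7.4 buffer with MgCl₂, EGTA, DTT and Tween-20; 50 nM ULight-IκBα peptide substrate; 1.25 μM ATP. Runs 1 h at room temperature, then stopped with 20 mM EDTA plus 2 nM Eu-labelled phospho-specific antibody for TR-FRET. Activity is % of solvent control, 3–4 experiments in triplicate.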

RXRα = biological target: T3, RXRα (Homo sapiens, UniProt P19793); assay: Gal4-RXRα transactivation assay in HEK-293-luciferase reporter cells; type: cell-based
T3 sequence (P19793 1-462): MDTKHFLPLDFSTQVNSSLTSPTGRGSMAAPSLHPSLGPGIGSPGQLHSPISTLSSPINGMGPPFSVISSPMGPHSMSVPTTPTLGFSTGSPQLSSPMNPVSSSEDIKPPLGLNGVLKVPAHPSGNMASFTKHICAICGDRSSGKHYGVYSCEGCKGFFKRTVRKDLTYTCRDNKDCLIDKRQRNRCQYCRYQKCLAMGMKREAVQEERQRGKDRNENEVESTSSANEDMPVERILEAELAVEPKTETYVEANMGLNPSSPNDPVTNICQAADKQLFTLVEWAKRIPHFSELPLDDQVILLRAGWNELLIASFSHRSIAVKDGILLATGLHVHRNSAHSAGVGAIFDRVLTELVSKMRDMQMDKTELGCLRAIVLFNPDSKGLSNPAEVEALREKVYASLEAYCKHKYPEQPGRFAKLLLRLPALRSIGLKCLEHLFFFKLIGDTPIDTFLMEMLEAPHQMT

recombinant IKKε = biological target: T4, recombinant IKKε (Homo sapiens, UniProt Q14164); assay: LANCE Ultra TR-FRET kinase assay, recombinant IKKε; type: biochemical; conditions: 20 μM AdAr; ATP near apparent Km; vs solvent control; ± SD, 3–4 experiments
T4 sequence (Q14164 1-716): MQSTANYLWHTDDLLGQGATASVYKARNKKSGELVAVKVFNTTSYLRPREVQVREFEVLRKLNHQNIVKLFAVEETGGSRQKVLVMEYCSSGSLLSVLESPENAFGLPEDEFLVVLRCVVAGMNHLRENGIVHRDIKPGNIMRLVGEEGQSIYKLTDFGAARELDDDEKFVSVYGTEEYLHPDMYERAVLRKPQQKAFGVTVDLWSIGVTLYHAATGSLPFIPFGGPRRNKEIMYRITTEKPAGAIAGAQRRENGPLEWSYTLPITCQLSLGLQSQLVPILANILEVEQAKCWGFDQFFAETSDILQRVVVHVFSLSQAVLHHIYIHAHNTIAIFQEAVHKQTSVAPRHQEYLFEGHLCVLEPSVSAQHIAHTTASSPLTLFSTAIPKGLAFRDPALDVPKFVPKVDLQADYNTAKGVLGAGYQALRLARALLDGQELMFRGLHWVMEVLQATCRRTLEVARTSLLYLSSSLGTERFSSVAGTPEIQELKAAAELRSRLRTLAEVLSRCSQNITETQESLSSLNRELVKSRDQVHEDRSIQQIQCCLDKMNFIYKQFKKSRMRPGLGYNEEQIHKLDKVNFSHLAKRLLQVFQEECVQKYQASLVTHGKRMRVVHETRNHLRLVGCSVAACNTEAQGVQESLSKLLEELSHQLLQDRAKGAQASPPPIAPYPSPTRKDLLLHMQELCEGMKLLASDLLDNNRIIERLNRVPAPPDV
In short: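 Recombinant IKKε enzyme, 2 nM final, in Hepes pH 7.4 kinase buffer (10 mM MgCl₂, 1 mM EGTA, 2 mM DTT, 0.01% Tween-20). Substrate was 50 nM ULight-rpS6, with 5 μM ATP, run 2 h at room temperature. The reaction was quenched with 20 mM EDTA containing 2 nM Eu-anti-phospho antibody. After 2 h, TR-FRET was read at 615 and 665 nm (340 nm excitation). Percent inhibition was taken versus solvent control; triplicate points.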

recombinant IKKα = biological target: T5, recombinant IKKα (Homo sapiens, UniProt O15111); assay: LANCE Ultra TR-FRET kinase assay, recombinant IKKα; type: biochemical; conditions: 20 μM AdAr; ATP near apparent Km; vs solvent control; ± SD, 3–4 experiments
T5 sequence (O15111 1-745): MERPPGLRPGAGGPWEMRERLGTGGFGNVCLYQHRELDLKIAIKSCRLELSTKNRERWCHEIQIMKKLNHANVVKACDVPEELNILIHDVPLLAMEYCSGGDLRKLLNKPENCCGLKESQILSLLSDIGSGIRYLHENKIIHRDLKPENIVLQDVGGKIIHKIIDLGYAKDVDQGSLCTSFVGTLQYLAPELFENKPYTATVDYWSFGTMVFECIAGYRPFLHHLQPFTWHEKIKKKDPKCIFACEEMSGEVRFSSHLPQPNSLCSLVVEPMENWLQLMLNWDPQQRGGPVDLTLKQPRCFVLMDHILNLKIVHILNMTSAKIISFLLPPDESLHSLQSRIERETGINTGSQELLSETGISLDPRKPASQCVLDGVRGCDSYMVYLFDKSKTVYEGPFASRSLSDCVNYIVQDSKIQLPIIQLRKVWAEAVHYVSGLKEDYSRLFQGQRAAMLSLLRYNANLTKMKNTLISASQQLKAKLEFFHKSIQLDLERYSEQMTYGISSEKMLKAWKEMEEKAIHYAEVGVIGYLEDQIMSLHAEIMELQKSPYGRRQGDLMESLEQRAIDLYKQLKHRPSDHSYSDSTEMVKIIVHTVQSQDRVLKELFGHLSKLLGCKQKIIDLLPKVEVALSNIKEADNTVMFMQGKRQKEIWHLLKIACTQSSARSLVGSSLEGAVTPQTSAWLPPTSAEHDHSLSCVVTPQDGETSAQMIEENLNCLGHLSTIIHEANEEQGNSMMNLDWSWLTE
In short: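 Reaction stopped with 20 mM EDTA plus 2 nM Eu-labelled phospho-specific antibody. TR-FRET (ex 340 nm; 615/665 nm) read 2 h later. Counts normalized; inhibition relative to solvent control; triplicates.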

GST-RXRα LBD = assay: AlphaScreen or HTRF

Molecule: O=C(O)c1ccc(-c2cnc(-c3ccc(O)c(C45CC6CC(CC(C6)C4)C5)c3)s2)cc1 [8a, 4-[2-(3-Adamantan-1-yl-4-hydroxyphenyl)thiazol-5-yl]benzoic Acid]
inhibition of Jurkat cell viability (Jurkat T cells): > 85%

Molecule: CCCCCOc1cc2c(cc1-c1cc(/C=C/C(=O)O)ccc1O)C(C)(C)CCC2(C)C [34, UVI3003, reference compound]
inhibition of RXRα LBD/D22 binding stimulated by CD3254 [1]: complete inhibition

Molecule: Cc1cc(O)c(C23CC4CC(CC(C4)C2)C3)cc1-c1ccc2cc(C(=O)O)ccc2c1Cl [4a]
inhibition of Jurkat cell viability (Jurkat T cells): > 85% | potency against IKKβ relative to MX781 3 (times more potent) (recombinant IKKβ; ratio of IC50 values): about 2.5 times | inhibition of RXRα LBD/D22 binding stimulated by CD3254 [1]: 25% | inhibition in Gal4-RXRα transactivation assay, antagonist mode (RXRα; 100 nM CD3254 plus 4 μM AdAr): 30%

Molecule: (E)-3-[2-(3-Acetamidopropoxy)-3-(adamant-1-yl)-4-hydroxybiphenyl-4-yl]acrylic Acid [2c]
% Inhibition of IKK activity IKKε (recombinant IKKε): 14.4 ± 4.1% | % Inhibition of IKK activity IKKα (recombinant IKKα): 5.0 ± 4.9% | % Inhibition of IKK activity IKKβ (recombinant IKKβ; 20 μM AdAr, ATP near apparent Km, vs solvent control, ± SD, 3–4 experiments): 0%

Other lines, results leading:

inhibition of RXRα LBD/D22 binding stimulated by CD3254 [1]: 25%
Molecule: Cc1cc(O)c(C23CC4CC(CC(C4)C2)C3)cc1-c1ccc(CC(=O)O)cc1Cl [6a]

Gal4-RXRα transactivation, % of the maximum activity observed with control rexinoid CD3254 (RXRα; 4 μM AdAr, CD3254 1 μM): ~ 20% | RXR Profile Agonist (fold induction of RXRα activity) (RXRα; AdArs 4 μM, positive control CD3254 1 μM, vs solvent control cells): 3 fold induction
Molecule: COCCOCOc1ccc(-c2ncc(-c3ccc(C(=O)O)cc3)s2)cc1C12CC3CC(CC(C3)C1)C2 [8c, 4-[2-(3-Adamantan-1-yl-4-[(2-methoxyethoxy)methoxy]phenyl)thiazol-5-yl]benzoic Acid]

% inhibition of the CD3254-stimulated interaction (by 4a) (GST-RXRα LBD): 25% | % inhibition of the CD3254-stimulated interaction (by 6a) (GST-RXRα LBD): 25% | Delta F% (ligand: 4a) (GST-RXRα LBD): 29% | Delta F% (ligand: 4b) (GST-RXRα LBD): 159% | Delta F% (ligand: 5a) (GST-RXRα LBD): 487% | Delta F% (ligand: 5b) (GST-RXRα LBD): 654% | Delta F% (ligand: 5c) (GST-RXRα LBD): 113% | Delta F% (ligand: 6b) (GST-RXRα LBD): 214% | Delta F% (ligand: 7a) (GST-RXRα LBD): 156% | Delta F% (ligand: 7c) (GST-RXRα LBD): 127% | Delta F% (ligand: 8a) (GST-RXRα LBD): 94% | Delta F% (ligand: 8b) (GST-RXRα LBD): 113% | Delta F% (ligand: 8c) (GST-RXRα LBD): 133% | Delta F% (ligand: 9c) (GST-RXRα LBD): 119% | Delta F% (ligand: 10a) (GST-RXRα LBD): 102% | Delta F% (ligand: 10c) (GST-RXRα LBD): 170% | Delta F% (ligand: 9d) (GST-RXRα LBD): 87% | Delta F% (ligand: CD3254 33) (GST-RXRα LBD): 416% | Delta F% (no ligand) (GST-RXRα LBD): 100%
B1: fluorescein labeled D22 coactivator peptide (peptide)
peptide: fluorescein-LPYEGSLLLKLLRAPVEEV

Delta F% (ligand: 4a) (GST-RXRα LBD): 53% | Delta F% (ligand: 4b) (GST-RXRα LBD): 187% | Delta F% (ligand: 5a) (GST-RXRα LBD): 373% | Delta F% (ligand: 5b) (GST-RXRα LBD): 437% | Delta F% (ligand: 5c) (GST-RXRα LBD): 152% | Delta F% (ligand: 6a) (GST-RXRα LBD): 81% | Delta F% (ligand: 6b) (GST-RXRα LBD): 422% | Delta F% (ligand: 7a) (GST-RXRα LBD): 162% | Delta F% (ligand: 8a) (GST-RXRα LBD): 183% | Delta F% (ligand: 8b) (GST-RXRα LBD): 117% | Delta F% (ligand: 8c) (GST-RXRα LBD): 159% | Delta F% (ligand: 9a) (GST-RXRα LBD): 116% | Delta F% (ligand: 9b) (GST-RXRα LBD): 106% | Delta F% (ligand: 9c) (GST-RXRα LBD): 122% | Delta F% (ligand: 10a) (GST-RXRα LBD): 111% | Delta F% (ligand: 10c) (GST-RXRα LBD): 172% | Delta F% (ligand: 7d) (GST-RXRα LBD): 133% | Delta F% (ligand: 8d) (GST-RXRα LBD): 115% | Delta F% (ligand: 9d) (GST-RXRα LBD): 106% | Delta F% (ligand: CD3254 33) (GST-RXRα LBD): 561% | Delta F% (no ligand) (GST-RXRα LBD): 148%
B2: biotinylated SRC-1-676-700 peptide (peptide)
peptide: CPSSHSSLTERHKILHRLLQEGSPSK
modifications: biotin on the added C-terminal lysine (-K-biotin)
